Only some compounds are listed: those with a hit (about 2.1% of all), similar ones and a draw of the others.
CRFR2-BP antag: CRF-BP/CRF-R2 complex antagonism. HEK293 CRF-R2/CRF-BP, CRF-induced calcium fluorescence. inhibition, % at 11.8 µM. actives 0.59% (n = 350,000). AID 588475;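 active means inhibition of the ligand-induced calcium signal above about 50% at the single tested concentration, limit read from the data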
Cardio protect: myocardial damage modulation in H9c2 cells | H9c2 cardiomyocytes, H2O2 injury protection, ATPLite, 2 h | protection from H2O2 cell death, % at 20 µM | actives 0.63% (n = 360,000);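 active means compounds giving at least 50% protection of heart cells from peroxide-induced death in the single-dose screen, raw or plate-pattern-corrected value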;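 further: 0% = DMSO wells with peroxide and 100% = DMSO wells without peroxide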
hiPSC survival: hiPSC single-cell survival enhancement | ATPlite luminescence; 100% = ROCK inhibitor wells, 0% = DMSO | AID 602274 | actives 0.044% (n = 360,000) | survival enhancement, % at 20 µM; in the data active means survival enhancement above about 18%;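 further: cells exposed to compounds for 16 hours before the ATP read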
UCH37 DUB inh: human UCH37 deubiquitinating enzyme inhibition | inhibition, % (no concentration beside the values) | purified proteasome/UCH37, Ub-AMC cleavage fluorescence | actives 0.33% (n = 330,000) | AID 588478;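 active means mean inhibition over replicate wells above about 20%, limit read from the data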;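 further: 0% = compound-free wells with enzyme and 100% = wells lacking proteasome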
Target sequence (Q9Y5K5 whole entry, looked up): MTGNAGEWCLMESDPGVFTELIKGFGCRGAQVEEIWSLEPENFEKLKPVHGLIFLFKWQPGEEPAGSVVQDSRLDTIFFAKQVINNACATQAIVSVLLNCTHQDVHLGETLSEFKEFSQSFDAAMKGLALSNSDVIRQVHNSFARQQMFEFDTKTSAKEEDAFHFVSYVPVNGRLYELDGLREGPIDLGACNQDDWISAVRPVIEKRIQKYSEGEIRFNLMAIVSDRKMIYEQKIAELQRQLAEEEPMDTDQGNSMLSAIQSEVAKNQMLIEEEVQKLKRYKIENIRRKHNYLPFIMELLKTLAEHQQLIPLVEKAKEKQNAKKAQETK
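Signal – fluorescence, ex 355 nm, em 460 nm · System – Proteasome-bound UCH37 · Input – 0.15 nM proteasome as dispensed · Timing – 30 min preincubation with enzyme, 25 min cleavage at room temperature · Read-out basis – percent inhibition of cleavage signal versus uninhibited and no-proteasome wells · Medium – Tris-HCl pH 7.4 with ATP-MgCl2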
beta cell repl: induces beta-cell replication in MIN6 cells; MIN6 cells proliferation, ATPlite luminescence, 48 h; cells starved in 0.2% serum; 100% = growth in 10% serum; proliferation, % at 10 µM; actives 0.29% (n = 330,000);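 active means compounds whose signal lies at least 3.5 SD above the mean of all wells on their plate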;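 further: 0% = DMSO-treated cells in low-serum medium and 100% = 10% serum control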
CRFR2-BP ag: agonists of human CRF-binding protein/CRF-R2 receptor complex. actives 0.46% (n = 350,000). HEK293 CRF-R2/CRF-BP, calcium dye fluorescence (FLIPR); percent of saturating CRF peptide response. activation, % at 13.2 µM;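 active means activation of at least 50%, plus an integration ratio under a set limit after plate pattern correction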;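 further: plate controls were neutral control wells without compound for no effect and CRF at EC100 for full effect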
Active calls of the source: *; · = no result shown.

SMILES	CRFR2-BP antag	Cardio protect	hiPSC survival	UCH37 DUB inh	beta cell repl	CRFR2-BP ag
Oc1c(Br)cc(Br)cc1C=Nc1ccc2c(c1)OCCO2	-4	84*	0	0	-7	6
COc1cccc(C(=O)NCC(=O)NN=C(C)Cc2ccccc2)c1	·	·	·	2	·	·
COc1cccc(C=Nn2c(COc3ccccc3)n[nH]c2=S)c1OC	·	·	·	3	·	·
COc1ccc(Cl)c2c1[nH]c1nc(SCc3ccccn3)nnc12	9	64*	0	7	-1	0
O=C(O)C1CC(=O)N(Cc2ccccc2)C1 (stereo unspecified)	-4	8	-2	3	-1	0
CCOC(=O)c1ccc2c(c1)N(CC)C(=O)c1ccccc1S2	10	-2	0	0	0	0
CS/C(N)=N/N=Cc1cc(C)ccc1O	·	·	·	8	·	·
O=C1c2ccccc2-c2onc3ccc(NCCCn4ccnc4)c1c23	-166	·	·	11	-1	194*
O=C(CCNC(=O)c1ccccc1Cl)Nc1ccc(Br)c(C(F)(F)F)c1	-3	-2	-2	24*	-5	-1
Cc1ccc(N=Cc2sc(O)c3ccccc23)cc1	-88	3	0	-6	-4	59*
CCCCC(=O)NC(c1ccc(N(C)C)cc1)c1ccc2cccnc2c1O (stereo unspecified)	1	31	0	·	-4	-1
Cc1cc(Br)ccc1NC(=O)CNC(=O)Cn1ncc(Cl)c(Cl)c1=O	87*	-20	-2	·	-6	-1
CC(Cn1cnc([N+](=O)[O-])n1)=NNC(=O)c1ccccc1O	·	·	·	3	·	·
CCNc1nc(NCC)n2c(SCC(=O)O)nnc2n1	-3	-10	0	34*	0	-2
Cc1cccc(NC(=S)NC(=O)Cc2ccccc2)c1C	-27	-8	-1	3	-4	71*
Cc1ccccc1OCC(=O)O/N=C(\N)Cc1ccc(Cl)cc1	-13	-10	3	·	2	-1
CC1=CC(=C(C#N)c2nc3ccccc3s2)C=C(C)N1c1ccc(F)cc1	-42	-7	2	4	-3	34
CCN(c1ccccc1)S(=O)(=O)c1ccc(Cl)c(NC(=O)Nc2ccc(Cl)cc2C#N)c1	71*	-12	-1	-4	0	0
CCOC(=O)NN=C1CCS(=O)(=O)c2ccc(Cl)cc21	·	·	·	0	·	·
Cc1ccc(-n2c(O)c(C=Nc3ccccc3-c3n[nH]c(=S)[nH]c3=O)c3ccccc3c2=O)cc1C	35	5	-1	-7	-5	1
COc1cc2c(cc1[N+](=O)[O-])-c1ccccc1C2	-94	-8	-1	5	·	87*
CC(Cn1nnc2ccccc21)=NOC(=O)c1ccccc1C	·	·	·	4	·	·
O=C(NCC1CCCO1)C(c1ccc(F)cc1)N(C(=O)Cn1nnc(-c2ccc(F)cc2)n1)c1cccc(O)c1 (stereo unspecified)	1	56*	0	1	-3	0
O=C(CCNS(=O)(=O)c1ccc(Cl)cc1)N1CCCC1	0	-2	0	0	-3	0
CCOc1ccc(-c2cc(NC(=O)c3c(F)cccc3F)c(C(=O)O)s2)cc1	48	0	0	3	-4	0
O=C1c2ccccc2NC(c2ccc(-c3ccc(F)cc3)o2)N1O (stereo unspecified)	-13	3	-1	-6	-7	-3
CCOC(=O)c1c(NC(=O)C(=O)N/N=C/c2ccc(OCC)cc2)sc2c1CCCCC2	8	0	1	·	-2	-2
